Source: ChEMBL document CHEMBL5579858, “Design, synthesis, and structure-activity relationship studies of 6,7-dihydro-5H-pyrrolo[1,2-b][1,2,4]triazole derivatives as necroptosis inhibitors” (RSC Med Chem, 2024)
Values belong to the molecule of their own block, whether it stands above or below them.

Experiments:
[1] = Anti-necroptotic activity in human I2.1 cells assessed as inhibition of TNFalpha-induced necroptosis by measuring necroptosis recovery at 10 nM preincubated for 1 hr followed by TNFalpha addition and measured after 24 hrs by CCK-8 assay relative to control; format: functional; parameters: scale not given: the % may be the effect or the level left; settings: time 25 hrs
Outline: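 Human I2.1 cells from ATCC, seeded at low density in growth medium and incubated overnight. Compound added first. After 1 h, stimulated with TNF-α 20 ng mL⁻¹ and incubated a further 24 h. Viability read by CCK-8. Recovery is mean ± SD of at least two assays.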

[2] = tested on: Hepa 1-6; test: Anti-necroptotic activity in mouse Hepa1-6 cells assessed as inhibition of TNFalpha/BV6/Z-VAD-induced necroptosis by measuring necroptosis recovery at 10 nM measured after 24 hrs by CCK-8 assay relative to control; format: functional; parameters: scale not given: the % may be the effect or the level left
Outline: (§1)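 Murine Hepa1-6 cells from ATCC, seeded at low density and incubated overnight. Z-VAD 10 μM added 1 h ahead. Necroptosis then induced with TNF-α 20 ng mL⁻¹ plus BV6 10 μM, together with compound, for 24 h. Viability read by CCK-8. Recovery is mean ± SD of at least two assays.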

[3] = tested on: Hepa 1-6; test: Anti-necroptotic activity in mouse Hepa1-6 cells assessed as inhibition of TNFalpha/BV6/Z-VAD-induced necroptosis by measuring necroptosis recovery at 1 uM measured after 24 hrs by CCK-8 assay relative to control; format: functional; parameters: scale not given: the % may be the effect or the level left; outline: as §1
[4] = tested on: Hepa 1-6; test: Anti-necroptotic activity in mouse Hepa1-6 cells assessed as inhibition of TNFalpha/BV6/Z-VAD-induced necroptosis by measuring necroptosis recovery at 100 nM measured after 24 hrs by CCK-8 assay relative to control; format: functional; parameters: scale not given: the % may be the effect or the level left; outline: as §1
[5] = target: T1, Receptor-interacting serine/threonine-protein kinase 1 (Homo sapiens) (UniProt Q13546); test: Inhibition of recombinant human N-terminal GST-tagged RIPK1 (1 to 327 residues) expressed in baculovirus infected Sf9 insect cells at 1 uM using myelin basic protein as substrate by ADP-glo assay relative to control
T1 sequence (whole entry): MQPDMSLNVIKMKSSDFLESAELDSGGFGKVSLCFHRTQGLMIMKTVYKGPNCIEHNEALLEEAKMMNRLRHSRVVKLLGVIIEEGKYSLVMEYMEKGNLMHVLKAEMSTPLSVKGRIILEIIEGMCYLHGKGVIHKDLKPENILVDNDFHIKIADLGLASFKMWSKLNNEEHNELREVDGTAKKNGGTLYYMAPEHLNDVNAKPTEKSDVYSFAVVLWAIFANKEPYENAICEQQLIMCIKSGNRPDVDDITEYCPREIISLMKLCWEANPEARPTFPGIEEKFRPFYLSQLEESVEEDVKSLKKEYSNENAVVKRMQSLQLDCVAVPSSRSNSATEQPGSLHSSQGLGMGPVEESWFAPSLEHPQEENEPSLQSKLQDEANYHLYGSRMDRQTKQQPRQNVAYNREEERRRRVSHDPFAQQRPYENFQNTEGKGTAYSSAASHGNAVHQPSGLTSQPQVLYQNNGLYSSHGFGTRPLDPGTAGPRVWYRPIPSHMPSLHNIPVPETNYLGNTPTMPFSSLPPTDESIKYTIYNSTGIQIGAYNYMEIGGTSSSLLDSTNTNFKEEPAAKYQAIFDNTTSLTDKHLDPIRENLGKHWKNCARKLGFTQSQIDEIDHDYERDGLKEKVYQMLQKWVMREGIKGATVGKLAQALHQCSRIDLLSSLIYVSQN
Outline: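 RIPK1 kinase activity tested at 1 μM. Read-out is luminescence. Inhibition% = (DMSO-control specific signal − inhibitor specific signal)/DMSO-control specific signal × 100.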

[6] = Tmax in Sprague-Dawley rat at 3 mg/kg, po by LC-MS/MS analysis; format: ADME, organism-based; settings: in vivo
Outline: (§2)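 Male Sprague Dawley rats, N = 3. Single oral dose of 3 mg kg⁻¹ in DMSO/0.5% HMPC (5/95, v/v). Blood taken at 0.25, 0.5, 1, 2, 4, 8 and 24 h. Serum drug levels measured by LC-MS/MS. Parameters reported as means.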

[7] = AUClast in Sprague-Dawley rat at 3 mg/kg, po by LC-MS/MS analysis; format: ADME, organism-based; settings: in vivo; outline: as §2
[8] = Elimination half-life in Sprague-Dawley rat at 3 mg/kg, po by LC-MS/MS analysis; format: ADME, organism-based; settings: in vivo, read-out: beta t1/2 (converted); outline: as §2
[9] = Cmax in Sprague-Dawley rat at 3 mg/kg, po by LC-MS/MS analysis; format: ADME, organism-based; settings: in vivo; outline: as §2
[10] = tested on: HT-29; test: Anti-necroptotic activity in human HT-29 cells assessed as inhibition of TNFalpha/Z-VAD-fmk/AT-406-induced necroptosis preincubated for 30 mins followed by TNFalpha/Z-VAD-fmk/AT-406 addition and measured after 16 to 20 hrs by CCK-8 assay; format: functional, cell-based

SMILES: Cc1ccc(OCCCC(C)(C)O)cc1-c1ccnc(NC(=O)c2nc3n(n2)C(C2CCCC2)CC3)c1 (stereo not given)
Activity [1]: 73.2%

SMILES: Cc1ccc(OCCC2CCOCC2)cc1-c1ccnc(NC(=O)c2nc3n(n2)C(c2ccccc2)CC3)c1 (stereo not given)
Activity [1]: 91.9%
Activity [2]: 3.7%
Activity [3]: 96.6%
Activity [4]: 10.7%

SMILES: Cc1ccc(OCCCC(C)(C)O)cc1-c1ccnc(NC(=O)c2nc3n(n2)[C@@H](c2ccccc2)C[C@H]3F)c1 (relative stereo)
Activity [1]: 80.6%
Activity [2]: 100.5%
Activity [3]: 110%
Activity [4]: 107.6%

SMILES: CC(C)(O)CCCOc1ccc(Cl)c(-c2ccnc(NC(=O)c3nc4n(n3)C(c3ccccc3)CC4)c2)c1 (stereo not given)
Activity [1]: 80.6%
Activity [3]: 2.9%

inhibition [5]: < 0%
SMILES: Cc1ccc(OCCN2CCOCC2)cc1-c1ccnc(NC(=O)c2nc3n(n2)[C@@H](c2ccccc2)C[C@H]3F)c1

SMILES: Cc1ccc(OCCCC(C)(C)O)cc1-c1ccnc(NC(=O)c2nc3n(n2)C(c2ccccc2)CC3)c1 (stereo not given)
Activity [1]: 81.2%
Activity [2]: 5.5%
Activity [3]: 86.6%
Activity [4]: 26.1%

SMILES: Cc1ccc(OCCCC(C)(C)O)cc1-c1ccnc(NC(=O)c2nc3n(n2)C(c2cccc(F)c2)CC3)c1 (stereo not given)
Activity [1]: 58.1%

SMILES: Cc1ccc(OCCCC#N)cc1-c1ccnc(NC(=O)c2nc3n(n2)C(c2ccccc2)CC3)c1 (stereo not given)
Activity [1]: 35.8%

SMILES: Cc1ccc(OCCCC(C)(C)O)cc1-c1cc(NC(=O)c2nc3n(n2)C(c2ccccc2)CC3)ncc1Cl (stereo not given)
Activity [1]: 56.2%

Tmax [6]: 0.67 h
AUC(0-t) [7]: 15.2 ng·h/mL
inhibition [5]: 79.1%
half-life [8]: 1.91 h
Cmax [9]: 8.9 ng/mL
SMILES: Cc1ccc(OCCN2CCOCC2)cc1-c1ccnc(NC(=O)c2nc3n(n2)[C@H](c2ccccc2)C[C@@H]3F)c1
Activity [1]: 97.9%
Activity [2]: 102.4%

SMILES: Cc1ccc(OCCCC(C)(C)O)cc1-c1ccnc(NC(=O)c2nc3n(n2)C(c2ccc(F)cc2)CC3)c1 (stereo not given)
Activity [1]: 60.1%

SMILES: COc1ccc(C)c(-c2ccnc(NC(=O)c3nc4n(n3)C(c3ccccc3)CC4)c2)c1 (stereo not given)
Activity [1]: 73.7%

inhibition [5]: < 0%
SMILES: Cc1ccc(OCCC2CCOCC2)cc1-c1ccnc(NC(=O)c2nc3n(n2)[C@@H](c2ccccc2)C[C@H]3F)c1

SMILES: Cc1ccc(OCC(C)(C)O)cc1-c1ccnc(NC(=O)c2nc3n(n2)C(c2ccccc2)CC3)c1 (stereo not given)
Activity [1]: 98.2%
Activity [2]: 3.8%
Activity [3]: 94.1%
Activity [4]: 10.9%

SMILES: Cc1ccc(OCCCC(C)(C)O)cc1-c1cnnc(NC(=O)c2nc3n(n2)C(c2ccccc2)CC3)c1 (stereo not given)
Activity [1]: 53.6%

SMILES: Cc1ccc(OCCCC(C)(C)O)cc1-c1cc(NC(=O)c2nc3n(n2)C(c2ccccc2)CC3)ncc1F (stereo not given)
Activity [1]: 58.1%

SMILES: Cc1ccc(OCCCC(C)(C)O)cc1-c1ccnc(NC(=O)c2nc(Cc3ccccc3)n[nH]2)c1
Activity [1]: 90%
Activity [3]: <0%
IC50 [10]: < 100 nM

SMILES: Cc1ccc(OCCCC(C)(C)O)cc1-c1ccnc(NC(=O)c2nc3n(n2)C(c2ccccc2F)CC3)c1 (stereo not given)
Activity [1]: 62.7%

SMILES: Cc1ccc(OCCCC(C)(C)O)cc1-c1ccnc(NC(=O)c2nc3n(n2)[C@H](c2ccccc2)C[C@H]3F)c1 (relative stereo)
Activity [1]: 98.9%
Activity [2]: 6.3%
Activity [3]: 104.2%
Activity [4]: 41.3%

inhibition [5]: 78.8%
SMILES: Cc1ccc(OCCC2CCOCC2)cc1-c1ccnc(NC(=O)c2nc3n(n2)[C@H](c2ccccc2)C[C@@H]3F)c1
Activity [1]: 70.5%
Activity [2]: 111.4%

SMILES: Cc1ccc(OCCCC(C)(C)O)cc1-c1cc(NC(=O)c2nc3n(n2)C(c2ccccc2)CC3)ncc1C (stereo not given)
Activity [1]: 72.7%

SMILES: Cc1ccc(OCCCC(C)(C)O)cc1-c1ccnc(NC(=O)c2nc3n(n2)C(C2CCCCC2)CC3)c1 (stereo not given)
Activity [1]: 61.2%

SMILES: CC(C)(O)CCCOc1cccc(-c2ccnc(NC(=O)c3nc4n(n3)C(c3ccccc3)CC4)c2)c1 (stereo not given)
Activity [1]: 86.1%
Activity [3]: 2.2%
